The values that follow come from ChEMBL document CHEMBL2321775, “Synthesis and biological characterization of new aminophosphonates for mitochondrial pH determination by (31)P NMR spectroscopy” (J Med Chem, 2013).

Data set [1] relates to NIH3T3. Description: (§1) Cytotoxicity against mouse 3T3 cells assessed as cell viability after 3 hrs by spectrophotometric analysis. Format: cell-based. The settings on record: nih3t3, 3 h. The essentials:
(§2)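 Confluent 3T3 fibroblasts (DMEM, 10% FCS, 37 °C, 5% CO2) were switched to phenol red-free DMEM with 1% glucose and exposed 3 h to compound at 0.01−5 mM final (0.1% DMSO). Cells were then given neutral red (50 μg/mL, 2% FCS MEM) for 2 h and read at 540 nm. LD50 and LD10 were taken from dose−response curves over 3−6 experiments.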

Data set [2] in a line: as §1. Format: cell-based, NIH3T3. The settings on record: 3T3 cells (NIH3T3), read-out: LD50. The method, boiled down:
as §2

A short description of data set [3]: Dissociation constant, pKa of the compound in Krebs-Henseleit buffer. The class given is physicochemical. The essentials: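 31P NMR titration at 25 °C in Krebs−Henseleit buffer, with shifts referenced to external phosphoric acid and a D2O capillary as lock. Diethoxyphosphoryl shift plotted against pH (range 1.5−12) and fitted to the Henderson−Hasselbalch equation by nonlinear regression. Three independent titrations per compound, mean ± SEM.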

Data set [4] relates to NIH3T3. Description: Cytotoxicity against mouse 3T3 cells assessed as LDH release per mg of protein at LD10 concentration after 1 hr by spectrophotometric analysis. The settings on record: nih3t3, 1 h. Format: cell-based. The method, boiled down:
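LDH released into the supernatant was measured after 1 h with a kit and expressed per mg protein. Total LDH was obtained from a Triton X-100 (1%) lysis control. Means of 3−6 independent experiments.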

Data set [5] in a line: Toxicity against Chlamydomonas reinhardtii D66 assessed as loss of photosynthetic activity after 1 hr. The settings on record: Chlamydomonas reinhardtii D66 cells, read-out: LD50. The method, boiled down:
(§3)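 Cell wall-less C. reinhardtii D66 grown in Tris acetate phosphate medium to 1−5 × 10^6 cells/mL at 25 °C. Exposed 1 h at 25 °C to 0.01−1 mM compound (DMSO ≤0.1%), under saturating light for photosynthesis or in the dark for respiration. NaHCO3 added (1 mM), then O2 measured by Clark electrode against DMSO control. LD50 is the concentration giving 50% activity loss.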

Data set [6] is described as follows: Toxicity against Chlamydomonas reinhardtii D66 assessed as loss of respiratory activity after 1 hr. The settings on record: Chlamydomonas reinhardtii D66 cells, read-out: LD50. The essentials:
as §3

Data set [7] in a line: Drug uptake in Sprague-Dawley rat liver mitochondria incubated for 1 hr followed by compound washout measured after 10 mins. The class given is ADME. The method, boiled down: (§4)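 Sprague−Dawley male rat livers (120−150 g) perfused via the portal vein, non-recirculating, at 37 °C with KH bicarbonate buffer (95% O2/5% CO2, pH 7.35) at 3 mL/min/g. After 30 min equilibration, 0.1 mM compound was given for 1 h, followed by a 10 min ice-cold KH washout. Liver homogenised in 0.25 M sucrose/10 mM HEPES pH 7.5; cytosol and mitochondria separated by differential centrifugation and levels reported as μmol/g. 3−9 experiments, mean ± SD.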

In data set [8] the test system is Liver. Briefly: Metabolic stability in Sprague-Dawley rat liver incubated for 1 hr followed by compound washout measured after 10 mins by 31P-NMR analysis. The class given is ADME, tissue-based.
Data set [9] relates to Liver. Description: Toxicity against Sprague-Dawley rat liver assessed as mitochondrial membrane potential incubated for 1 hr followed by compound washout measured after 10 mins. The class given is tissue-based. The method, boiled down:
(§5)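 Livers perfused at 37 °C with 0.1 mM compound for 1 h, then 10 min cold KH washout. Mitochondria isolated in ice-cold 0.3 M sucrose by differential centrifugation for membrane potential measurement. RCR was taken as respiration with 0.5 mM ADP divided by respiration after ADP phosphorylation ended, in KH2PO4/EDTA/MOPS/MgCl2 with glutamate 20 mM and malate 1 mM, pH 7.2, 37 °C. Mean ± SD.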

The subject of data set [10] is Liver. Briefly: Toxicity against Sprague-Dawley rat liver assessed as respiratory control ratio incubated for 1 hr followed by compound washout measured after 10 mins. Format: tissue-based. The method, boiled down:
as §5

Data set [11] concerns Liver. Briefly: Toxicity against Sprague-Dawley rat liver assessed as ATP content incubated for 1 hr followed by compound washout measured after 10 mins. Format: tissue-based. The essentials:
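Rat livers perfused at 37 °C with KH buffer containing 0.1 mM compound for 1 h, then washed out for 10 min with cold KH. Organ freeze-clamped in liquid nitrogen and ATP measured enzymatically in perchloric extracts, given as μmol/g. Mean ± SD of 3−9 experiments.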

A short description of data set [12]: Drug uptake in Sprague-Dawley rat liver mitochondria incubated for 1 hr followed by compound washout measured after 10 mins by 31P-NMR analysis. Format: ADME. The method, boiled down: as §4
Data set [13] is described as follows: Drug uptake in Sprague-Dawley rat liver cytosol incubated for 1 hr followed by compound washout measured after 10 mins. The class given is ADME, tissue-based. The method, boiled down:
as §4

A short description of data set [14]: Drug uptake in Sprague-Dawley rat liver cytosol incubated for 1 hr followed by compound washout measured after 10 mins by 31P-NMR analysis. Format: ADME, tissue-based. The essentials: as §4

Turning to `CCOP(=O)(OCC)C(NCCCCCC[P+](c1ccccc1)(c1ccccc1)c1ccccc1)C(C)(C)C.[Br-]` (racemic), the LD10 in the data set on NIH3T3 [1] is listed as 0.2 mM. Moreover, the CC50 at 3 h in data set [2] is 300 µM. Moreover, the pKa in data set [3] came out at 5.63. Besides, the Activity with NIH3T3 [4] came out at 16.7 IU.
Take `CCOP(=O)(OCC)C(NCCCC[P+](c1ccccc1)(c1ccccc1)c1ccccc1)C(C)C.[Br-]` (racemic): the LD10 with NIH3T3 [1] came out at 0.3 mM. Besides, the CC50 at 3 h in data set [2] stood at 600 µM. The results for the LC50 at 1 h in [5] and in data set [6] were 250 µM and 150 µM, respectively. Moreover, the pKa in data set [3] amounted to 5.47. Besides, the Activity in the data set on NIH3T3 [4] is on record as 10.7 IU.
With `CCOP(=O)(OCC)C(C)(C)NCCCC[P+](c1ccccc1)(c1ccccc1)c1ccccc1.[Br-]`, the LD10 with NIH3T3 [1] stood at 0.4 mM. Moreover, the CC50 at 3 h in data set [2] stood at 700 µM. Moreover, the LC50 at 1 h stood at 500 µM in data set [5] and 400 µM in data set [6]. Moreover, in [3], the pKa was 5.9. The Activity with NIH3T3 [4] came out at 10.2 IU.
Take `CCOP(=O)(OCC)C1(C)CCCN1` (stereo not drawn): in the data set with NIH3T3 [1], the LD10 amounted to 78 mM. Besides, the LC50 at 1 h in data set [5] and in data set [6] was over 1000 µM throughout. This compound also had a pKa in [3] of 7.01. Besides, the Activity with NIH3T3 [4] came out at 13.1 IU.
With `CCOP(=O)(OCC)C(C)(C)NCCCCCCCCCCCC[P+](c1ccccc1)(c1ccccc1)c1ccccc1.[Br-]`, the LD10 with NIH3T3 [1] turned out to be 0.05 mM. Besides, the CC50 at 3 h in data set [2] amounted to 100 µM. For the same compound, the LC50 at 1 h in [5] and in data set [6] was under 25 µM throughout. The compound also returned a pKa in [3] of 6.85. Besides, the Activity in the data set with NIH3T3 [4] worked out at 44.7 IU.
`CCOP(=O)(OCC)C(NCCCCCCCCCCCC[P+](c1ccccc1)(c1ccccc1)c1ccccc1)C(C)C.[Br-]` (racemic): the LD10 in the data set on NIH3T3 [1] is given as 0.01 mM. Further, the CC50 at 3 h in data set [2] was 20 µM. Moreover, the LC50 at 1 h in data set [5] and in data set [6] was under 10 µM in each case. For the same compound, the pKa in data set [3] is 6.38. Moreover, in the data set on NIH3T3 [4], the Activity is listed as 52.7 IU.
With `CCOP(=O)(OCC)C(C)(C)NCCCCCCCC[P+](c1ccccc1)(c1ccccc1)c1ccccc1.[Br-]`, the Drug uptake in [7] was 1.32 µmol/g; in data set [12] it was “Active”; in data set [13], 0.64 µmol/g; in [14], “Active”. The LD10 in the data set with NIH3T3 [1] is listed as 0.15 mM. In data set [2], the CC50 at 3 h turned out to be 300 µM. The LC50 at 1 h stood at 100 µM in data set [5] and 75 µM in [6]. Moreover, in the data set with Liver [8], the Stability result is “Stable”. For the same compound, the Activity in the data set on Liver [9] stood at 171.9 mV; in the data set with Liver [11] it was 2.08 µmol/g; in the data set on NIH3T3 [4], 17.7 IU. In the data set with Liver [10], the Ratio is listed as 5.2. Also, the pKa in [3] stood at 6.94.
With `CC(C)(C)/[N+]([O-])=C/c1ccc(OCCCC[P+](c2ccccc2)(c2ccccc2)c2ccccc2)cc1.[Br-]`, the Drug uptake is 1.95 µmol/g in data set [7], “Active” in data set [12], 0.12 µmol/g in data set [13] and “Not Active” in data set [14]. Besides, in the data set on NIH3T3 [1], the LD10 is recorded as 0.05 mM. The CC50 at 3 h in data set [2] was determined as 200 µM. The LC50 at 1 h in data set [5] stood at 100 µM; in [6], 50 µM. The Stability result in the data set on Liver [8] is “Stable”. In addition, the values for the Activity with Liver [9], in the data set with Liver [11] and with NIH3T3 [4] were 170.7 mV, 1.95 µmol/g and 49.7 IU, respectively. For the same compound, in the data set on Liver [10], the Ratio is on record as 4.7.
In the case of `CCCNC(C)(C)P(=O)(OCC)OCC`, the Drug uptake was under 0.05 µmol/g in data set [7] and 0.56 µmol/g in data set [13]. Besides, in the data set with NIH3T3 [1], the LD10 is listed as 76 mM. Moreover, the Activity in the data set with Liver [9] was found to be 181.3 mV; in the data set with Liver [11], 2.33 µmol/g; in the data set with NIH3T3 [4], 11.9 IU. The Ratio with Liver [10] turned out to be 5.9. In data set [3], this compound came in with a pKa of 6.99.
For the compound `CC(C)(C)/[N+]([O-])=C/c1ccccc1`, the Drug uptake was under 0.05 µmol/g in data set [7] and 0.88 µmol/g in data set [13]. Moreover, the LD10 with NIH3T3 [1] is 4.1 mM. In data set [2], the CC50 at 3 h was found to be 7200 µM. The LC50 at 1 h in data set [5] and in data set [6] was over 500 µM each time. For the same compound, the Activity in the data set with Liver [9] was 178.9 mV; in the data set with Liver [11], 2.11 µmol/g; with NIH3T3 [4] it was 14.2 IU. Also, the Ratio in the data set on Liver [10] turned out to be 5.5.
For the compound `CCOP(=O)(OCC)C(NCCCCCCCC[P+](c1ccccc1)(c1ccccc1)c1ccccc1)C(C)C.[Br-]` (racemic), in the data set with NIH3T3 [1], the LD10 turned out to be 0.05 mM. In addition, the CC50 at 3 h in data set [2] was found to be 300 µM. The LC50 at 1 h in data set [5] and in data set [6] was 25 µM throughout. The compound also had a pKa in data set [3] of 6.23. For the same compound, the Activity in the data set on NIH3T3 [4] was determined as 49.4 IU.
As for `CCOP(=O)(OCC)C(C)(C)NCCCCCC[P+](c1ccccc1)(c1ccccc1)c1ccccc1.[Br-]`, the Drug uptake in [7] was 1.55 µmol/g; in data set [13] it was 0.93 µmol/g. Also, in the data set on NIH3T3 [1], the LD10 was found to be 0.2 mM. For the same compound, the CC50 at 3 h in data set [2] is 600 µM. Moreover, the figures for the LC50 at 1 h in data set [5] and in data set [6] were 250 µM and 100 µM, respectively. The results for the Activity with Liver [9], in the data set with Liver [11] and in the data set with NIH3T3 [4] were 174.2 mV, 2.29 µmol/g and 14.9 IU, respectively. Besides, the Ratio with Liver [10] was determined as 5.7. The same compound gave a pKa in data set [3] of 6.53.
`CCOP(=O)(OCC)C(C)(CCC[P+](c1ccccc1)(c1ccccc1)c1ccccc1)NCC(C)C.[Br-]` (racemic): the LD10 with NIH3T3 [1] was 0.5 mM. The CC50 at 3 h in [2] stood at 700 µM. Besides, the LC50 at 1 h in data set [5] and in data set [6] was 300 µM each time. Moreover, in data set [3], the pKa is 5.39. Besides, the Activity in the data set on NIH3T3 [4] was found to be 12.9 IU.
Consider `CCOP(=O)(OCC)C(C)(N)CCC[P+](c1ccccc1)(c1ccccc1)c1ccccc1` (racemic), for which the pKa in [3] is 5.13.
On to `CCOP(=O)(OCC)C(NCCCCCC[P+](c1ccccc1)(c1ccccc1)c1ccccc1)C(C)C.[Br-]` (racemic), for which, in the data set on NIH3T3 [1], the LD10 was 0.2 mM. The CC50 at 3 h in [2] was 500 µM. Also, the LC50 at 1 h in data set [5] and in data set [6] was 130 µM in each case. Besides, in data set [3], the pKa was found to be 5.99. Moreover, the Activity in the data set with NIH3T3 [4] is listed as 15.9 IU.
